Data set [1] relates to Cytomegalovirus. The data set is described as follows: Antiviral activity against Cytomegalovirus AD-169 infected in HEL cells assessed as reduction of virus-induced cytopathogenicity. In kind it is functional, organism-based. The conditions noted are these: Human betaherpesvirus 5, AD-169, HEL. On the technique in general: Cytopathic effects are the visible damage that an infection or toxin causes in cultured cells.

Data set [2] deals with Cytomegalovirus. The data set is described as follows: Antiviral activity against Cytomegalovirus Davis infected in HEL cells assessed as reduction of virus-induced cytopathogenicity. In kind it is functional, organism-based. To be noted: Human betaherpesvirus 5, Davis.
Data set [3] in a line: Cytotoxicity against HEL cells assessed as alternation of cell morphology by microscopic analysis. To be noted: human. In kind it is cell-based.
In data set [4] the test system is Human alphaherpesvirus 3. The data set is described as follows: Antiviral activity against Varicella-zoster virus expressing thymidine kinase infected in HEL cells assessed as reduction of virus-induced plaque formation. In kind it is functional, organism-based. To be noted: Human alphaherpesvirus 3, HEL. A digest of the protocol: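 Plaque-reduction assay in HEL cells. TK+ VZV strains were Oka and YS; TK- strains were 07-1 and YS-R. Virus input was 100 PFU, with graded compound concentrations. Plaques were counted once formation was complete in untreated infected controls. […] Two independent experiments were run.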

Data set [5] deals with Human alphaherpesvirus 3. The data set is described as follows: Antiviral activity against thymidine kinase-deficient Varicella-zoster virus infected in HEL cells assessed as reduction of virus-induced plaque formation. In kind it is functional, organism-based. To be noted: Human alphaherpesvirus 3, HEL. In outline: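 Plaque-reduction assay in HEL cells. TK+ VZV strains were Oka and YS; TK- strains were 07-1 and YS-R. Virus input was 100 PFU, with graded compound concentrations. Plaques were counted once formation was complete in untreated infected controls. Two independent experiments were run.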

Another data set concerns L1210. Put plainly: Cytotoxicity against mouse L1210 cells assessed as inhibition of cell proliferation. In kind it is functional, cell-based.
Data set [6] relates to CCRF-CEM. Put plainly: Cytotoxicity against human CEM cells assessed as inhibition of cell proliferation. In kind it is functional, cell-based.
Data set [7] deals with HeLa. Put plainly: Cytotoxicity against human HeLa cells assessed as inhibition of cell proliferation. In kind it is functional, cell-based.
A further data set has as its system MDCK. The data set is described as follows: Cytotoxicity against MDCK cells assessed cell viability by MTS assay. In kind it is cell-based, Canis lupus familiaris. The conditions noted are these: dog. In outline:
(§1)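 Cells were exposed to a range of compound concentrations. Viability was measured by the colorimetric formazan-based MTS assay.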

Data set [8] in a line: Cytotoxicity against CRFK cells assessed cell viability by MTS assay. In kind it is cell-based, Felis catus. To be noted: cat. In outline: as §1
For orientation: Tetrazolium dyes change colour on reduction, which living cells bring about.

For data set [9], the system named is Human alphaherpesvirus 1. Put plainly: Antiviral activity against Herpes simplex virus 1 KOS infected in HEL cells assessed as reduction of virus-induced cytopathogenicity. The conditions noted are these: Human alphaherpesvirus 1, KOS. In kind it is functional, organism-based.
The subject of data set [10] is Human alphaherpesvirus 1. Put plainly: Antiviral activity against thymidine kinase-deficient acyclovir-resistant Herpes simplex virus 1 KOS infected in HEL cells assessed as reduction of virus-induced cytopathogenicity. In kind it is functional, organism-based. The conditions noted are these: Human alphaherpesvirus 1, KOS.
Data set [11] relates to CCRF-CEM. Put plainly: Potency index, ratio of 5-Fluorouracil IC50 to compound IC50 for human CEM cells. In kind it is functional.
The test system of the next data set is Human alphaherpesvirus 2. The data set is described as follows: Antiviral activity against Herpes simplex virus 2 G infected in HEL cells assessed as reduction of virus-induced cytopathogenicity. The conditions noted are these: Human alphaherpesvirus 2, strain G. In kind it is functional, organism-based.
The test system of a further data set is Coxsackievirus B4. Put plainly: Antiviral activity against Coxsackievirus B4 infected in African green monkey Vero cells assessed as reduction of virus-induced cytopathogenicity. In kind it is functional, organism-based. To be noted: Enterovirus B. A digest of the protocol: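 Confluent Vero (Coxsackie B4) or HeLa (vesicular stomatitis virus) monolayers in 96-well plates were inoculated with 100 CCID50 virus or 20 PFU and incubated with varying compound concentrations. Cytopathicity was scored once complete in untreated infected controls. […] Two separate experiments were run.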

Another data set has as its system Punta Toro virus. Put plainly: Antiviral activity against Punta Toro virus infected in African green monkey Vero cells assessed as reduction of virus-induced cytopathogenicity. In kind it is functional, organism-based. In outline:
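Confluent Vero monolayers were infected with 100 CCID50 of virus and then incubated with a range of compound concentrations. Viral cytopathicity was scored once it was complete in untreated infected control cultures. […] Two independent experiments were run.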

The nature of data set [12]: Cytotoxicity against African green monkey Vero cells assessed as alternation of cell morphology by microscopic analysis. In kind it is cell-based. To be noted: chlorocebus sabaeus. A digest of the protocol: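 Vero cells were exposed to graded compound concentrations. MCC is the lowest concentration producing a microscopically detectable change in cell morphology. Two experiments were run.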

Data set [13] has as its system HeLa. The data set is described as follows: Cytotoxicity against human HeLa cells assessed as reduction of cell survival after 48 hrs by MTT assay. In kind it is functional, cell-based.
The next data set deals with K562. The data set is described as follows: Cytotoxicity against human K562 cells assessed as reduction of cell survival after 48 hrs by MTT assay. To be noted: K562, 48 h. In kind it is functional, cell-based.

Data on twelve compounds can be found in ChEMBL document CHEMBL3585293, “Design, antiviral and cytostatic properties of isoxazolidine-containing amonafide analogues” (Bioorg Med Chem, 2015).

Each structure is given as a SMILES string.

Usually EC50 stands for the concentration at which the effect is half-maximal. By IC50 is commonly meant the midpoint of a concentration-inhibition curve. One may read the CC50 as the concentration at which the toxic effect on the cells reaches its halfway point.

Regarding `CCCCN1C(=O)c2cccc3cc(NC(=O)[C@@H]4C[C@@H](P(=O)(OCC)OCC)N(C)O4)cc(c23)C1=O` (racemic), the 50% effective concentration (EC50) with Cytomegalovirus [1] was greater than 20 µM; in the data set on Cytomegalovirus [2] it was greater than 20 µM; with Human alphaherpesvirus 3 [4] it was 28 µM; in the data set with Human alphaherpesvirus 3 [5], 40 µM. The MCC in data set [3] is no less than 100 µM. Moreover, the IC50 was found to be 85 µM with L1210, 25 µM with CCRF-CEM [6] and 78 µM in the data set with HeLa [7]. Further, the CC50 (with MDCK; in data set [8]) was greater than 100 µM each time.
Consider `CCOP(=O)(OCC)[C@@H]1C[C@@H](C(=O)Nc2cc3c4c(cccc4c2)C(=O)N(CCN2CCCC2)C3=O)ON1C` (relative stereo), for which the half-maximal effective concentration (EC50) with Cytomegalovirus [1] was 8.9 µM; in the data set with Cytomegalovirus [2], 10.9 µM; in the data set on Human alphaherpesvirus 3 [4] it was greater than 20 µM; in the data set on Human alphaherpesvirus 3 [5], greater than 20 µM; in the data set on Human alphaherpesvirus 1 [9], 45 µM; in the data set on Human alphaherpesvirus 1 [10] it was 45 µM. Moreover, the MCC in data set [3] is no less than 100 µM. The IC50 is 1.7 µM in the data set with L1210, 3.9 µM in the data set with CCRF-CEM [6] and 1.1 µM in the data set with HeLa [7]. Further, the “Ratio IC50” value in the data set with CCRF-CEM [11] stood at 5. Also, the values for the CC50 (in the data set on MDCK; in data set [8]) were 87.3 µM and greater than 100 µM, respectively.
Regarding `CCOP(=O)(OCC)[C@@H]1C[C@H](C(=O)Nc2cc3c4c(cccc4c2)C(=O)N(CCN2CCCC2)C3=O)ON1C` (racemic), the EC50 in the data set on Cytomegalovirus [1] was 45 µM; in the data set with Cytomegalovirus [2], 45 µM; in the data set with Human alphaherpesvirus 3 [4], greater than 20 µM; in the data set with Human alphaherpesvirus 3 [5] it was greater than 20 µM; with Human alphaherpesvirus 1 [9], greater than 100 µM; in the data set with Human alphaherpesvirus 1 [10] it was greater than 100 µM. Further, the EC50 in the data set on Human alphaherpesvirus 2 was determined as 58 µM. The MCC in data set [3] was no less than 100 µM. Also, the half-maximal inhibitory concentration (IC50) was determined as 4.4 µM with L1210, 12 µM in the data set with CCRF-CEM [6] and 3 µM in the data set on HeLa [7]. Besides, the results for the CC50 (with MDCK; in data set [8]) were greater than 100 µM and 89.1 µM, respectively.
As for `O=c1[nH]c(=O)n([C@H]2C[C@H](O)[C@@H](CO)O2)cc1/C=C/Br` [BRIVUDINE], in [3], the MCC is greater than 250 µM. Moreover, the EC50 was determined as 0.029 µM with Human alphaherpesvirus 3 [4], 1 µM in the data set with Human alphaherpesvirus 3 [5] and 2 µM with Human alphaherpesvirus 1 [10].
Regarding `CCCN1C(=O)c2cccc3cc(NC(=O)[C@H]4C[C@@H](P(=O)(OCC)OCC)N(C)O4)cc(c23)C1=O` (racemic), the concentration giving a half-maximal response (EC50) in the data set with Cytomegalovirus [1] turned out to be 45 µM; with Cytomegalovirus [2] it was 45 µM; in the data set with Human alphaherpesvirus 3 [4], 20 µM; with Human alphaherpesvirus 3 [5] it was 38 µM. Moreover, the MCC in [3] is greater than 100 µM. Further, the concentration for half-maximal inhibition (IC50) with L1210 worked out at 76 µM; with CCRF-CEM [6], 47 µM; in the data set with HeLa [7], 70 µM. For the same compound, the CC50 (in the data set with MDCK; in data set [8]) was greater than 100 µM each time.
Regarding `CCOP(=O)(OCC)[C@@H]1C[C@@H](C(=O)Nc2cc3c4c(cccc4c2)C(=O)N(CCN(C)C)C3=O)ON1C` (racemic), the EC50 with Cytomegalovirus [1] stood at 8.9 µM; in the data set on Cytomegalovirus [2], 8.9 µM; with Human alphaherpesvirus 3 [4], 14 µM; in the data set on Human alphaherpesvirus 3 [5], 26 µM; in the data set on Human alphaherpesvirus 1 [9], 45 µM; with Human alphaherpesvirus 1 [10], 45 µM. Moreover, the MCC in [3] was no less than 100 µM. Also, the IC50 was 1.5 µM with L1210, 3.4 µM in the data set with CCRF-CEM [6] and 1.8 µM in the data set with HeLa [7]. In the data set on CCRF-CEM [11], the “Ratio IC50” value is given as 5. The CC50 was found to be 75.2 µM in the data set with MDCK and 95.2 µM in data set [8].
Turning to `CCOP(=O)(OCC)[C@@H]1C[C@H](C(=O)Nc2cc3c4c(cccc4c2)C(=O)N(CC(C)C)C3=O)ON1C` (racemic), the EC50 in the data set with Cytomegalovirus [1] and with Cytomegalovirus [2] was 45 µM in each case. Further, the MCC in [3] is greater than 100 µM. Besides, the IC50 with L1210 was determined as 73 µM; in the data set on CCRF-CEM [6], 26 µM; in the data set on HeLa [7], 49 µM. Further, the results for the CC50 (with MDCK; in data set [8]) were 51.8 µM and greater than 100 µM, respectively.
Regarding `NC(=O)c1ncn([C@@H]2O[C@H](CO)[C@@H](O)[C@H]2O)n1` [RIBAVIRIN], the values for the EC50 in the data set with Coxsackievirus B4 and with Punta Toro virus were greater than 250 µM and 112 µM, respectively. Also, the MCC in [12] is greater than 250 µM.
Turning to `CCOP(=O)(OCC)C1CC(c2ccc3ccccc3c2)ON1C` (stereo not drawn), in the data set with HeLa [13], the IC50 was 50 µM.
With `CCOP(=O)(OCC)[C@@H]1C[C@H](C(=O)Nc2cc3c4c(cccc4c2)C(=O)N(CCN(C)C)C3=O)ON1C` (racemic), the EC50 with Cytomegalovirus [1] is 37 µM; in the data set on Cytomegalovirus [2], 37 µM; in the data set on Human alphaherpesvirus 3 [4], no less than 11 µM; with Human alphaherpesvirus 3 [5], 20 µM; in the data set on Human alphaherpesvirus 1 [9] it was 50 µM; in the data set on Human alphaherpesvirus 1 [10] it was 50 µM. The concentration for a half-maximal effect (EC50) in the data set with Human alphaherpesvirus 2 amounted to 50 µM. In data set [3], the MCC was no less than 100 µM. Besides, the IC50 in the data set on L1210 worked out at 2.9 µM; in the data set with CCRF-CEM [6], 6 µM; with HeLa [7], 3.3 µM. For the same compound, the 50% cytotoxic concentration (CC50) in the data set with MDCK is greater than 100 µM; in data set [8] it was 62.2 µM.
Regarding `CCOP(=O)(OCC)[C@@H]1C[C@H](C(=O)Nc2cc3c4c(cccc4c2)C(=O)N(CCN(CC)CC)C3=O)ON1C` (racemic), the EC50 was 100 µM in the data set on Cytomegalovirus [1], no less than 100 µM in the data set on Cytomegalovirus [2], greater than 20 µM in the data set on Human alphaherpesvirus 3 [4] and 36 µM with Human alphaherpesvirus 3 [5]. Besides, in data set [3], the MCC is greater than 100 µM. Also, the IC50 was determined as 16 µM in the data set with L1210, 23 µM in the data set with CCRF-CEM [6] and 7.3 µM in the data set on HeLa [7]. This compound also displayed a CC50 in [8] greater than 100 µM.
Regarding `CCOP(=O)(OCC)C1CC(c2cccc3ccccc23)ON1C` (stereo not drawn), the 50% inhibitory concentration (IC50) in the data set with K562 was 90 µM.
